High-throughput results deposited in PubChem by several laboratories.
Most compounds without a hit are left out; they make up all but 3% or so of the library.
Ins promoter up = insulin promoter activators in MIN6 cells, imaging, high-content screening, mouse beta cells | MIN6 insulin promoter-GFP reporter; hits give high values | z-score at 5 µM | hit rate 0.3% among 190,000;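 active means z-score above 3 at 5 µM with at least 500 cells counted in the well; inconclusive means wells under 500 cells, flagged as cytotoxic or low count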
Yeast life ext = compounds extending yeast replicative lifespan, primary screen, S. cerevisiae, OD615 | S. cerevisiae growth with nicotinamide; deaD strain in restrictive glucose medium | inhibition of the nicotinamide effect, % at 10 µM | hit rate 0.68% among 130,000 | AID 775, 2007;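 active means inhibition above a set limit, placed 3 SD over the median of all compounds, cut at about 26% in these data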
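System: DeaD-strain S. cerevisiae / Buffer or medium: CSMM-D, restrictive glucose (dextrose) synthetic minimal medium / Probe or stimulus: nicotinamide, 1.5 mM, co-present with compound / Compound: one concentration, 10 µM, DMSO 0.25% / Incubation: 48 h compound exposure at 30 °C, humidified / Technique: optical density (absorbance) at 615 nm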
RAM network inh = inhibitors of the yeast RAM network, primary screen, dse1pr::URA3 reporter, 5-FOA selection; hit rate 1.8% among 190,000; S. cerevisiae dse1pr::URA3 reporter, 5-FOA growth OD615, 2 d; analog-sensitive cbk1-as2 kinase mutant strain; AID 868, 2007; inhibition, % at 50 µM;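 active means inhibition above a set limit, 3 SD over mean compound inhibition, cut at about 8.4% in these data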;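 further: inhibition rescues growth on 5-FOA so higher OD means more RAM inhibition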
Insulin prom inh = inhibitors of insulin promoter-driven GFP, primary screen, imaging, TRM-6 cells (human fetal islet line), eGFP reporter, cell count; reporter expression induced with tamoxifen; inhibition, % at 2 µM; hit rate 0.9% among 130,000; AID 1273, 2008;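 active means inhibition above the mean plus 3 SD, with well images judged a real hit on visual review, cut at about 60% in these data, passing the limit was not always enough; inconclusive means inhibition over the cutoff but images rejected on review; inactive means inhibition not above the cutoff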
Yeast growth inh = growth inhibitors of yeast BB579 in restrictive medium, primary screen, yeast lifespan-shortening project, S. cerevisiae; hit rate 0.51% among 140,000; OD615, 48 h; inhibition, % at 10 µM; AID 804, 2007;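 active means inhibition above a set limit, 3 SD over the mean compound inhibition, cut at about 44% in these data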
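Test system: DeaD yeast strain BB579 / Buffer or medium: restrictive glucose-based CSMM-D medium / Doses: single 10 µM dose / Schedule: 4 h cell preincubation, 48 h compound exposure, 30 °C humidified / Technique: culture absorbance at 615 nm / Controls: amphotericin B positive control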
Large screens that a line does not name were inactive; ! = repeats disagree.

O=C(CSc1ncccn1)NCc1cccc(Cl)c1	none (no result: Yeast life ext, Yeast growth inh)
CCOc1ccc(NS(=O)(=O)c2cnc(Cl)c(Cl)c2)cc1	none
COc1ccc(OCc2nc(C#N)c(N3CCN(c4ccc(OC)cc4)CC3)o2)cc1	RAM network inh 8.4 (no result: Insulin prom inh)
O=C(COc1ccccc1-c1ccccc1)N/N=C/c1ccccn1	RAM network inh 10.9 (no result: Yeast life ext, Insulin prom inh, Yeast growth inh)
C/C(=N\S(=O)(=O)c1ccc(C)cc1)N1CCN(S(=O)(=O)c2ccccc2)C1	Ins promoter up 3.5 (no result: Insulin prom inh)
CC(C(=O)Nc1ccc(N2CCOCC2)cc1)N1C(=O)c2ccccc2C1=O (stereo not given)	none
CC1(C)Cc2c(sc3c2C(=O)N(c2ccccc2)C2=NCCN23)CS1	none
COc1cc(OC)cc(C(=O)NC(=S)NNC(=O)c2cnccn2)c1	none (no result: Insulin prom inh)
Cc1ccc(-c2nnn(CC(=O)N(c3ccc(F)cc3)C(C(=O)NC(C)(C)C)c3ccco3)n2)o1 (stereo not given)	none (no result: Yeast life ext)
Cc1ccnc(NC(=O)Nc2ccc3c(c2)OCO3)c1	none (no result: Yeast life ext, Yeast growth inh)
Cc1cc([N+](=O)[O-])nn1CCCC(=O)Nc1cc(Oc2ccccc2)cc([N+](=O)[O-])c1	RAM network inh 10.2
CC(=O)O/N=C1\C(=O)N(Cc2ccc(C)cc2)c2ccccc21	none (no result: Yeast life ext, Yeast growth inh)
CCOc1ccc(NC(=O)CN(C)Cc2cc(=O)n3c(-c4ccccc4)csc3n2)cc1OCC	none (no result: Yeast life ext, Insulin prom inh, Yeast growth inh)
Cc1cc(NC(=O)CSc2ncnc3c2cnn3-c2cccc(Cl)c2)no1	none (no result: Yeast life ext, Yeast growth inh)
CCCCc1ccc(NS(=O)(=O)c2cccs2)cc1	Yeast growth inh 58
O=S(=O)(c1ccc(Cl)c(NC(=S)Nc2cccc(O)c2)c1)N1CCOCC1	Yeast life ext 27
c1ccc(CCNc2ccccc2)cc1	none (no result: Yeast life ext, RAM network inh, Insulin prom inh, Yeast growth inh)
COc1cc(C(C[N+](=O)[O-])c2c(-c3ccccc3)cc3ccccn23)cc(OC)c1OC (stereo not given)	Yeast life ext 77.6
COc1ccc(/C=C(/NC(=O)c2ccc(OC)cc2)C(=O)NCCc2c[nH]c3ccccc23)cc1	RAM network inh 8.5
CCN(CC)S(=O)(=O)c1ccc2oc(SCc3ccc(F)cc3)nc2c1	RAM network inh 10.0
CCc1cc(=O)oc2cc(C)c(CN3CCCC(C)C3)c(O)c12 (stereo not given)	Yeast life ext 30
COC(=O)[C@@H]1C[C@@]2(O)[C@@H](O)[C@@H](O)[C@@H](O)C[C@H]2N1C/C=C/c1ccccc1	none (no result: Yeast life ext, RAM network inh, Insulin prom inh, Yeast growth inh)
O=C(CSc1cccc[n+]1[O-])c1cccs1	none (no result: Yeast life ext, Insulin prom inh, Yeast growth inh)
CN1CCN(C(=S)Nc2cc([N+](=O)[O-])ccc2Cl)CC1	Yeast life ext 45.2
C=CCn1c(SCC(=O)Nc2cc(C)on2)nc2sc3c(c2c1=O)CCCC3	none (no result: Ins promoter up)
CN(C)S(=O)(=O)c1cccc(NC(=O)COC(=O)/C=C/c2ccc3c(c2)OCO3)c1	none (no result: Yeast life ext, Insulin prom inh, Yeast growth inh)
COc1ccc(NC(=O)CCSc2ccc(C)cc2)cc1S(=O)(=O)Nc1ccccc1Cl	RAM network inh 8.8 (no result: Insulin prom inh)
CN1CCN(C2=Cc3cc(Cl)ccc3Sc3cc(F)ccc32)CC1	Yeast growth inh 97.9 (no result: Ins promoter up, Yeast life ext)
CCOC(=O)c1oc2c(c1C)/C(=N/O)CCC2	Insulin prom inh 87.5 (no result: Ins promoter up)
CC1CCCC(C)N1C(=C(Cl)Cl)C(=C1SCCS1)[N+](=O)[O-] (stereo not given)	RAM network inh 8.8 (no result: Yeast life ext, Insulin prom inh, Yeast growth inh)
C=C(C)COc1ccc(-c2[nH]ncc2Oc2ccccc2OC)c(O)c1	Yeast growth inh 79.5
Cc1cc(F)ccc1NCc1cccnc1	none
COC(=O)c1cc(=O)n2c(sc3ccccc32)c1C#N	none (no result: Yeast life ext, RAM network inh, Insulin prom inh, Yeast growth inh)
Cc1cc([N+](=O)[O-])nn1CCCC(=O)Nc1cc(Oc2ccc(F)cc2)cc([N+](=O)[O-])c1	RAM network inh 8.9
CCCC(=Nc1ccc(N)cc1)C1=C(O)C(C(=O)OC)C(C)(C)CC1=O (stereo not given)	Yeast life ext 44.0 (no result: Ins promoter up)
O=C(Nc1nc2ccc(Cl)cc2s1)[C@@H]1CCCN1C(=O)c1cccs1	none
COc1cc(/C=C(\C#N)C(=O)c2c[nH]c3ccccc23)cc(OC)c1O	none (no result: Yeast life ext, Yeast growth inh)
O=[N+]([O-])c1cccc(/C=N\N=C2c3ccccc3-c3ccccc32)c1O	RAM network inh 9.9
Cc1ccc(/C=C(\C#N)c2nc3ccccc3[nH]2)s1	Insulin prom inh 96.2
COc1cccc(C(CC(=O)Nc2cccc3ccccc23)NC(=O)c2ccccc2)c1 (stereo not given)	RAM network inh 10
COc1ccccc1N(CC(O)COc1ccccc1C)S(=O)(=O)c1ccccc1 (stereo not given)	RAM network inh 9.7
Cc1nn2c(NC(C)C)c3c(nc2c1-c1ccccc1)CCC3	none (no result: Yeast life ext, RAM network inh, Insulin prom inh, Yeast growth inh)
COc1ccc(N2CCN(C(=O)Cn3cnc4c(cnn4-c4ccc(C)cc4)c3=O)CC2)cc1	none (no result: Yeast life ext, Yeast growth inh)
Cn1cccc1C(=O)NC(=O)CSc1cccc[n+]1[O-]	Yeast growth inh 95.1 (no result: Ins promoter up)
CCOc1cc(/C=N/NC(=O)C(=O)NC)cc(Br)c1O	none (no result: Insulin prom inh)
N#Cc1nc(COc2ccc(F)cc2)oc1N1CCC(Cc2ccccc2)CC1	RAM network inh 9.9
Cc1nn(-c2ccccc2)c(N)c1N=Nc1ccc(Cl)cc1	RAM network inh 10 (no result: Insulin prom inh)
CCOc1ccc(S(=O)(=O)N(C)c2ccc(OCC(=O)NCc3ccco3)cc2)cc1	RAM network inh 9.8
CC1(C)OC(=O)C(=NNc2ccc(Br)cc2)C(=O)O1	none
CC(NCc1ccc(S(N)(=O)=O)cc1)C(=O)Nc1cccc(Cl)c1 (stereo not given)	none (no result: Yeast life ext, RAM network inh, Insulin prom inh, Yeast growth inh)
COc1ccc(CCNC(=O)CCSc2nc(-c3ccco3)cc(C(F)(F)F)n2)cc1OC	none
O=C(NCc1ccncc1)Nc1ccccc1F	none (no result: Ins promoter up, Yeast life ext, Yeast growth inh)
O=C(Cn1cccc1C(=O)c1ccccc1)NCCC1=CCCCC1	none (no result: Yeast life ext, Yeast growth inh)
N#CCSc1nc2ccccc2c2nc3ccccc3n12	Yeast growth inh 61.0
CC(C)(O)C#Cc1ccc(CN2CCN(Cc3ccsc3)C(CCO)C2)s1 (stereo not given)	none (no result: Yeast life ext, Insulin prom inh, Yeast growth inh)
O=C1C(=O)c2c(C(=O)c3ccccc3)coc2-c2ccccc21	Ins promoter up inconclusive, Yeast growth inh 99
Cc1ccc(C)c(OCCCCn2cnc3ccccc3c2=O)c1	none
CC(NCc1ccc(N(C)C)cc1)C1CC2CCC1C2 (stereo not given)	Yeast life ext 47.2
COc1ccc(N(CC(=O)O)S(=O)(=O)c2ccc(OC)c(OC)c2)cc1	Yeast life ext 29.3
COc1cccc(C(c2nnnn2CC2CCCO2)N2CCN(C(=O)c3ccco3)CC2)c1OC (stereo not given)	none (no result: Yeast life ext, Yeast growth inh)
C=CCOc1c(Br)cc(CNc2ccc(NC(=O)CCC)cc2)cc1OCC	none (no result: Ins promoter up)
NC(=O)c1ccc(-n2c(CCC(=O)O)ccc2-c2cccs2)cc1	none (no result: Ins promoter up, Yeast life ext, Insulin prom inh, Yeast growth inh)
O=C1CCC([N+](=O)[O-])C(c2cc3c(cc2Cl)OCO3)N1 (stereo not given)	none (no result: Yeast life ext, Insulin prom inh, Yeast growth inh)
C=CCOc1ccc2c(c1)c(S(=O)(=O)c1ccc(C)cc1)cn2COC	RAM network inh 9.9
C=CCc1c(C)[nH]c(=O)[nH]c1=O	Insulin prom inh 77.8 (no result: Yeast life ext, Yeast growth inh)
CCOC(=O)C1(Cc2ccccc2C(F)(F)F)CCN(CCCn2cccn2)CC1	none (no result: Ins promoter up, Yeast life ext, Insulin prom inh, Yeast growth inh)
